Measurements: ChEMBL document CHEMBL1932930, “Synthesis and biological assessment of novel 2-thiazolylhydrazones and computational analysis of their recognition by monoamine oxidase B” (Eur J Med Chem, 2012)

B1: Amine oxidase [flavin-containing] A (Homo sapiens) (protein)
chain: MENQEKASIAGHMFDVVVIGGGISGLSAAKLLTEYGVSVLVLEARDRVGGRTYTIRNEHVDYVDVGGAYVGPTQNRILRLSKELGIETYKVNVSERLVQYVKGKTYPFRGAFPPVWNPIAYLDYNNLWRTIDNMGKEIPTDAPWEAQHADKWDKMTMKELIDKICWTKTARRFAYLFVNINVTSEPHEVSALWFLWYVKQCGGTTRIFSVTNGGQERKFVGGSGQVSERIMDLLGDQVKLNHPVTHVDQSSDNIIIETLNHEHYECKYVINAIPPTLTAKIHFRPELPAERNQLIQRLPMGAVIKCMMYYKEAFWKKKDYCGCMIIEDEDAPISITLDDTKPDGSLPAIMGFILARKADRLAKLHKEIRKKKICELYAKVLGSQEALHPVHYEEKNWCEEQYSGGCYTAYFPPGIMTQYGRVIRQPVGRIFFAGTETATKWSGYMEGAVEAGERAAREVLNGLGKVTEKDIWVQEPESKDVPAVEITHTFWERNLPSVSGLLKIIGFSTSVTALGFVLYKYKLLPRS
B2: Amine oxidase [flavin-containing] B (Homo sapiens) (protein)
chain: MSNKCDVVVVGGGISGMAAAKLLHDSGLNVVVLEARDRVGGRTYTLRNQKVKYVDLGGSYVGPTQNRILRLAKELGLETYKVNEVERLIHHVKGKSYPFRGPFPPVWNPITYLDHNNFWRTMDDMGREIPSDAPWKAPLAEEWDNMTMKELLDKLCWTESAKQLATLFVNLCVTAETHEVSALWFLWYVKQCGGTTRIISTTNGGQERKFVGGSGQVSERIMDLLGDRVKLERPVIYIDQTRENVLVETLNHEMYEAKYVISAIPPTLGMKIHFNPPLPMMRNQMITRVPLGSVIKCIVYYKEPFWRKKDYCGTMIIDGEEAPVAYTLDDTKPEGNYAAIMGFILAHKARKLARLTKEERLKKLCELYAKVLGSLEALEPVHYEEKNWCEEQYSGGCYTTYFPPGILTQYGRVLRQPVDRIYFAGTETATHWSGYMEGAVEAGERAAREILHAMGKIPEDEIWQSEPESVDVPAQPITTTFLERHLPSVPGLLRLIGLTTIFSATALGFLAHKRGLLVRV

Columns and labels:
[1] = substrate: NCCc1ccc(O)cc1; assay: Activity of human recombinant MAO-A expressed in baculovirus infected BTI-TN-5B1-4 insect cells assessed as hydrogen peroxide production after 15 mins by fluorimetric method
Outline: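 Microsomal hMAO-A (specific activity 150 nmol p-tyramine/min/mg protein), dosed to oxidize 165 pmol p-tyramine/min in controls. It was preincubated 15 min at 37 °C in 0.05 M sodium phosphate pH 7.4 with test drug, then started with 1 mM p-tyramine (final). H2O2 was read as Amplex Red/peroxidase resorufin fluorescence (ex 545/em 590) over 15 min at 37 °C, in the dark.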

[2] = substrate: NCCc1ccc(O)cc1; assay: Activity of human recombinant MAO-B expressed in baculovirus infected BTI-TN-5B1-4 insect cells assessed as hydrogen peroxide production after 15 mins by fluorimetric method
Outline: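 Microsomal hMAO-B (specific activity 22 nmol p-tyramine/min/mg protein), adjusted to oxidize 165 pmol p-tyramine/min in controls. It was preincubated 15 min at 37 °C with drug in 0.05 M sodium phosphate pH 7.4, then started with 1 mM p-tyramine (final). Resorufin fluorescence (ex 545/em 590) from Amplex Red/peroxidase was read over 15 min at 37 °C, in the dark. Controls used DMSO vehicle.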

| Protein | Km [1] [µM] | Vmax [1] [µmol/min/mg] | Km [2] [µM] | Vmax [2] [µmol/min/mg] |
| --- | --- | --- | --- | --- |
| B1 | 514 | 0.301 |  |  |
| B2 |  |  | 105 | 0.0289 |
